Reference: PubChem BioAssay AID809 (SRMLSC, 2007)
Activity calls are given as the source filed them.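 The calls were made as follows: active = EC50 for reversing nicotinamide-shortened yeast lifespan at or below a set limit; inactive = EC50 above that limit.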

Each compound was assayed on S. cerevisiae DeaD BB579, nicotinamide rescue growth, OD615 48 h (assay: BB579 yeast growth restoration under nicotinamide – S. cerevisiae, yeast lifespan extension project, dose response (AID 809)).
Method in brief: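 Assay system: Saccharomyces cerevisiae DeaD strain BB579, log-phase cells; Medium: CSMM-D glucose restrictive medium; Dosing: compounds from 0.078 to 10 µM final, 0.5% DMSO; Times: 4 h pre-incubation, 48 h exposure at 30 °C; Technique: optical density at 615 nm (absorbance); Evaluation: culture saturation density reflecting mother-cell replicative lifespan.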

Structure (SMILES) | EC50
COc1ccc(-c2cc(C(F)(F)F)nc(S(C)(=O)=O)n2)cc1OC | 8.76 µM
CCOC(=O)Cc1csc(NC(=O)c2c(O)c3ccccc3n(CC(C)C)c2=O)n1 | 9.63 µM
CCOC(=O)C1C(c2cccs2)NC(=O)N(C)C1(O)C(F)(F)F (configuration not stated) | > 10 µM (inactive)
O=C(O)c1cccc2c1C(=O)N(C1CCCCC1)C2 | 4.22 µM
O=C1c2ccccc2C(=O)N1Cc1nc2ccccc2c(=O)n1-c1ccc(Br)cn1 | 1.67 µM
COc1ccc(O)c(C(=O)c2cc(C#N)c(=O)n(CC3CCCO3)c2)c1 (configuration not stated) | 8.21 µM
O=S(=O)(CCSc1ccccn1)c1nc2ccccc2s1 | 5.84 µM
CCN1C(=O)C(=Cc2ccc(C)s2)C(=O)N(CC)C1=S | 3.74 µM
Cc1cc(C(=O)CN2C(=O)NC(C)(CC(C)C)C2=O)c(C)n1-c1ccc2c(c1)OCO2 (configuration not stated) | > 10 µM (inactive)
O=C(CCl)N1c2ccccc2OCC1c1ccccc1 (configuration not stated) | 9.75 µM
COC(=O)C1=C(C(=O)OC)C(c2ccccc2O)c2sc(=O)[nH]c2S1 (configuration not stated) | 5.38 µM
COC(=O)C1=C(C(=O)OC)SC(=C2C(=S)C(C)(C)N(C(=O)C(C)C)c3ccccc32)S1 | > 10 µM (inactive)
O=C(N/N=C/c1cccc(F)c1)c1c(O)c2ccccc2[nH]c1=O | 3.21 µM
CC(=O)Oc1oc(-c2ccccc2)nc1C=Nc1ccccc1 | 5.95 µM
O=C(O)c1c[nH]c(=S)n1-c1ccc(F)cc1 | > 10 µM (inactive)
CC[n+]1c(/C=C2\C=C(C)CC(C)(C)C2)sc2ccccc21 | > 10 µM (inactive)
C=CCn1c(C)cc(C(=O)CSc2nc3ccccc3c(=O)[nH]2)c1C | > 10 µM (inactive)
Cc1ccc(S(=O)(=O)Nc2ccccc2/C=N/c2nc3ccccc3n2C(C)C)cc1 | > 10 µM (inactive)
O=C1c2ccccc2-c2onc3c(Oc4ccccc4)cc(O)c1c23 | 6.05 µM
CCCCCSc1nc2c(c(=O)[nH]c(=O)n2C)n1C | > 10 µM (inactive)
O=C(Nc1cccnc1)c1c(O)c2cccc3c2n(c1=O)CC3 | 4.44 µM
C=C1C(=O)C=C2CN(C(=O)c3ccccc3)[C@@](Cc3ccc(F)cc3)(C(=O)OC)[C@@H]12 | > 10 µM (inactive)

Structure (SMILES) | EC50
CC1(C)CC(=O)C(C(=O)Cc2ccccc2[N+](=O)[O-])C(=O)C1 | 4.3 µM
C/C(=N\NC(=O)c1cccnc1)c1c(O)cc(C)oc1=O | > 10 µM (inactive)
Cc1ccccc1NC(=O)c1ccccc1 | > 10 µM (inactive)
O=S(=O)(Nc1cccc2c1CCCC2)c1ccc(Cl)cc1 | > 10 µM (inactive)
CC(=O)c1c(O)cc2n(c1=O)-c1ccc(Cl)cc1C2(C)C | 7.34 µM
O=C(O)CCCCCN1C(=O)/C(=C\c2ccncc2)SC1=S | > 10 µM (inactive)
CC(=O)[C@H]1[C@H](c2cccc(Cl)c2)C(C#N)(C#N)[C@@H]2c3ccccc3C=CN21 | 8.71 µM
C[C@]12CC[C@@H](O)C[C@@H]1CC[C@@H]1[C@@H]2CC[C@]2(C)[C@@H](O)CC[C@@H]12 | > 10 µM (inactive)
O=S(=O)(Nc1nc2ccccc2nc1Cl)c1ccc2ccccc2c1 | 7.25 µM
CC1=NN(c2ccc(C(F)(F)F)cn2)C(=O)C1 | > 10 µM (inactive)
Cc1ccc(C(=O)/C=C\C(=O)c2ccc(C)cc2)cc1 | 9.15 µM
Cc1oc2c(c(=O)c1C)C(=O)CC(c1ccccc1)C2 (configuration not stated) | 7.82 µM
Cc1c(NC(=O)C(=O)/C=C(\O)c2ccc(Cl)cc2)c(=O)n(-c2ccccc2)n1C | 3.19 µM
O=C(NC(=S)NNC(=O)c1ccccc1O)c1ccco1 | 6.02 µM
O=C1NCC2=C1C(c1ccc(Br)cc1)Nc1ccccc1N2 (configuration not stated) | 6.26 µM
O=C(/C=C/c1ccccc1)Nc1ncn[nH]1 | > 10 µM (inactive)
CC(C)C(C(=O)O)N1C(=O)/C(=C/c2cccn2C)SC1=S (configuration not stated) | 8.05 µM
Cc1ccc(/C=C2/C(=O)NC(=O)N(CCc3ccc(F)cc3)C2=O)o1 | > 10 µM (inactive)
COc1cc(/C=c2\sc3nc(-c4ccncc4)nn3c2=O)ccc1OC(C)=O | > 10 µM (inactive)
O=[N+]([O-])c1c(C(Cl)Cl)nn(-c2ccccc2)c1N1CCCC1 | 7.47 µM
Cc1ccc(C)c(N2CCN(S(=O)(=O)c3c(C)noc3/C=C/N(C)C)CC2)c1 | > 10 µM (inactive)
CN(C)C1(c2nnnn2CCOC(=O)Nc2ccc(Cl)cc2)CCCCC1 | > 10 µM (inactive)

Structure (SMILES) | EC50
CS(=O)(=O)c1nc(-c2ccccc2)cc(C(F)(F)F)n1 | 3.32 µM
CC(=O)Nc1ccc(C(=O)CSc2nnc(-c3ccc(O)cc3)n2CC2CCCO2)cc1 (configuration not stated) | > 10 µM (inactive)
O=C1CC(c2ccccc2)CC(O)=C1C=NCCN1CCOCC1 (configuration not stated) | 6.42 µM
C=CCn1c(C)cc(C(=O)COc2ncnc3sccc23)c1C | 9.94 µM
Cc1cccc(N2C(=O)C(Oc3ccc(Cl)cc3Cl)C2C=O)c1C (configuration not stated) | 6.52 µM
Cc1cc(C=C2C(=O)N(C)C(=S)N(C)C2=O)c(C)n1-c1cccnc1 | > 10 µM (inactive)
O=C(NCc1cccnc1)c1ccc(S(=O)(=O)N2CCCCC2)cc1 | > 10 µM (inactive)
CCCCCCN1CC(C(=O)OCC)C(=O)C1=O (configuration not stated) | 4.74 µM
COc1ccc(CCN2C(=O)C(O)=C(C(=O)c3ccco3)C2c2cccs2)cc1OC (configuration not stated) | 8.94 µM
CCNCCNC(=O)c1c(O)c2cccc3c2n(c1=O)CCC3 | 6.32 µM
CCc1cc2c(=O)c(Oc3ccccc3)c(C)oc2cc1O | > 10 µM (inactive)
CCOC(=O)CCCNC(=O)COc1ccccc1C#N | > 10 µM (inactive)
O=C(CCl)c1ccc(Cc2ncc(C(F)(F)F)cc2Cl)s1 | 3.83 µM
O=C(/C(=C/O)N=Nc1ccc(Cl)cc1)c1ccncc1 | 2.64 µM
CS(=O)(=O)c1nc(-c2cccs2)cc(C(F)(F)F)n1 | 3.91 µM
CCCC(=O)Nc1ccccc1Sc1ncnc2scc(-c3ccccc3)c12 | > 10 µM (inactive)
Cc1ccc(S(=O)(=O)C(C#N)c2nc3ccccc3nc2N2CCCC2)cc1 (configuration not stated) | > 10 µM (inactive)
O=C1CC(c2ccc(F)cc2)CC(O)=C1C=NCCN1CCN(C(=O)Nc2ccccc2)CC1 (configuration not stated) | 7.09 µM
CCOc1ccccc1/C=c1\sc2ncnn2c1=O | 7.17 µM
CC[n+]1ccc(C[n+]2ccccc2)c2ccccc21 | > 10 µM (inactive)
CCOc1cc(/C=C\[N+](=O)[O-])ccc1OCC(=O)Nc1ccccc1C | > 10 µM (inactive)
CCCn1c(SCC(=O)c2ccc3c(c2)NC(=O)CO3)nc2ccccc21 | > 10 µM (inactive)

Structure (SMILES) | EC50
COc1ccccc1N(CN1CCCC1=O)C(=O)c1c(F)cccc1F | > 10 µM (inactive)
CCCCC(=Nc1ccc(N)cc1)C1=C(O)C(C(=O)OC)C(C)(C)CC1=O (configuration not stated) | 5.51 µM
CC(C)n1c(=O)c2c(O)cc(=O)oc2c2ccccc21 | 0.63 µM
Cc1ccc(/C=C/C(=O)C2C(=O)c3ccccc3C2=O)cc1 | 8.56 µM
C/C(=N\NC(=O)c1ccccc1O)c1c(O)cc(C)oc1=O | 2.9 µM
Cn1nnnc1SCCNCC#Cc1ccccc1 | > 10 µM (inactive)
Cc1ccc(-c2ccc(/C=C3\C(=O)ON=C3c3ccccc3)o2)c([N+](=O)[O-])c1 | 6.93 µM
O=c1[nH]c2ccccc2nc1C(Cl)c1ccccc1 (configuration not stated) | 9.79 µM
C[C@]12CC[C@@H]3c4ccc(O)cc4CC[C@H]3[C@@H]1CC[C@@H]2OC(=O)CCC(=O)O | 5.42 µM
COc1ccc(-c2noc(CSc3nnc(-c4ccncc4)n3-c3ccc(F)cc3)n2)cc1OC | > 10 µM (inactive)
COc1cccc(C(=O)Oc2cc(N)n(S(=O)(=O)c3ccc(C)cc3)n2)c1OC | 9.26 µM
CCn1ccc(C(=O)Nc2ccc(S(=O)(=O)Nc3ccccc3OC)cc2)n1 | > 10 µM (inactive)
COCCOC(=O)/C(=C/c1ccc(OC(=O)c2ccccc2)cc1)C(C)=O | 4.96 µM
Cc1ccc(OCC(=O)c2c(O)c3ccccc3oc2=O)cc1C | 8.97 µM
CCOC(=O)C(=Cc1ccc(F)cc1)C(=O)OCC | 6.7 µM
O=C1c2ccccc2C(=O)N1c1ncc(Cc2ccc(Cl)cc2)s1 | > 10 µM (inactive)
O=c1cc(O)c2c(=O)n(-c3ccccc3)c3c(c2o1)CCCCC3 | 5.16 µM
CCOc1ccc(/C=C/C(=O)c2c(O)c3ccccc3oc2=O)cc1 | > 10 µM (inactive)
COn1c(SC2CCCCC2)nc2ccccc2c1=O | 1.14 µM
CCc1nnc(NC(=O)c2cccc(S(=O)(=O)N(C)c3ccccc3)c2)s1 | > 10 µM (inactive)
Cc1cc(C)c(NC(=O)/C(=C/c2ccccc2)c2ccccc2)c(C)c1 | > 10 µM (inactive)
